Test results: ChEMBL document CHEMBL1122900, “Effects of alkyl and aryl substitution on the myocardial specificity of radioiodinated phosphonium, arsonium, and ammonium cations” (J Med Chem, 1985)
Each block holds one molecule with its values, some of them ahead of it.

Tests used:
Rattus norvegicus [1] = assay: Evaluated for the distribution of radioactivity in tissues of female Fischer rats kidneys after 60 minutes intravenous administration; dose/g, range 4.62-5.60; type: ADME, organism-based, Kidney; conditions: in vivo, 1 h
Rattus norvegicus [2] = assay: Evaluated for the distribution of radioactivity in tissues of female Fischer rats liver after 60 minutes intravenous administration; dose/g, range 0.73-1.19; type: ADME, organism-based; conditions: in vivo, 1 h
Summary of the method: (§1)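 Female Fischer 344 rats (10-12 weeks, 170-200 g), fed ad libitum, got a single iv tail-vein injection under ether anaesthesia of the 125I-labelled cation (2.85-8.38 μCi). The tracer was dissolved in Me2SO, diluted with saline to 1% Me2SO and filtered. At the set times rats were killed by cervical fracture and blood taken by cardiac puncture. Organs were rinsed, blotted, weighed and gamma-counted against injectate standards. Results are %dose/g, mean and range, n=5. Thyroid weight was taken as 7.5 mg/100 g body weight.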

Rattus norvegicus [3] = assay: Evaluated for the distribution of radioactivity in tissues of female Fischer rats kidneys after 5 minutes intravenous administration; dose/g, range 14.4-20.1; type: ADME, organism-based, Kidney; conditions: in vivo
Rattus norvegicus [4] = assay: Evaluated for the distribution of radioactivity in tissues of female Fischer rats blood after 60 minutes intravenous administration; dose/g, range 0.13-0.15; type: ADME, organism-based; conditions: in vivo, 1 h
Rattus norvegicus [5] = assay: Evaluated for the distribution of radioactivity in tissues of female Fischer rats lungs after 5 minutes intravenous administration; dose/g, range 0.96-1.35; type: ADME, organism-based, Lung; conditions: in vivo; summary of the method: as §1
Rattus norvegicus [6] = assay: Evaluated for the distribution of radioactivity in tissues of female Fischer rats lungs after 60 minutes intravenous administration; dose/g, range 0.81-1.13; type: ADME, organism-based, Lung; conditions: in vivo, 1 h; summary of the method: as §1
Rattus norvegicus [7] = assay: Evaluated for the distribution of radioactivity in tissues of female Fischer rats blood after 30 minutes intravenous administration; dose/g, range 0.19-0.24; type: ADME, organism-based; conditions: in vivo, 0.5 h
Rattus norvegicus [8] = assay: Evaluated for the distribution of radioactivity in tissues of female Fischer rats thyroid after 30 minutes intravenous administration; dose/g, range 19-24; type: ADME, organism-based, Thyroid gland; conditions: in vivo, 0.5 h; summary of the method: as §1
Rattus norvegicus [9] = assay: Evaluated for the distribution of radioactivity in tissues of female Fischer rats thyroid after 5 minutes intravenous administration; dose/g, range 13-18; type: ADME, organism-based, Thyroid gland; conditions: in vivo; summary of the method: as §1
Rattus norvegicus [10] = assay: Evaluated for the distribution of radioactivity in tissues of female Fischer rats blood after 5 minutes intravenous administration; dose/g, range 0.40-0.45; type: ADME, organism-based; conditions: in vivo
Rattus norvegicus [11] = assay: Evaluated for the distribution of radioactivity in tissues of female Fischer rats kidneys after 30 minutes intravenous administration; dose/g, range 7.21-7.95; type: ADME, organism-based, Kidney; conditions: in vivo, 0.5 h
Rattus norvegicus [12] = assay: Evaluated for the distribution of radioactivity in tissues of female Fischer rats thyroid after 60 minutes intravenous administration; dose/g, range 35-53; type: ADME, organism-based, Thyroid gland; conditions: in vivo, 1 h; summary of the method: as §1
Rattus norvegicus [13] = assay: Evaluated for the distribution of radioactivity in tissues of female Fischer rats heart after 30 minutes intravenous administration; dose/g, range 1.39-2.43; type: ADME, organism-based; conditions: in vivo, 0.5 h
Rattus norvegicus [14] = assay: Evaluated for the distribution of radioactivity in tissues of female Fischer rats heart after 5 minutes intravenous administration.; dose/g, range 2.20-2.97; type: ADME, organism-based; conditions: in vivo
Rattus norvegicus [15] = assay: Evaluated for the distribution of radioactivity in tissues of female Fischer rats heart after 60 minutes intravenous administration; dose/g, range 1.93-3.58; type: ADME, organism-based; conditions: in vivo, 1 h
Rattus norvegicus [16] = assay: Evaluated for the distribution of radioactivity in tissues of female Fischer rats liver after 30 minutes intravenous administration; dose/g, range 1.51-2.23; type: ADME, organism-based; conditions: in vivo, 0.5 h
Rattus norvegicus [17] = assay: Evaluated for the distribution of radioactivity in tissues of female Fischer rats liver after 5 minutes intravenous administration; dose/g, range 3.12-4.56; type: ADME, organism-based; conditions: in vivo; summary of the method: as §1
Rattus norvegicus [18] = assay: Evaluated for the distribution of radioactivity in tissues of female Fischer rats lungs after 30 minutes intravenous administration; dose/g, range 0.83-1.21; type: ADME, organism-based, Lung; conditions: in vivo, 0.5 h; summary of the method: as §1
Rattus norvegicus [19] = assay: Evaluated for the distribution of radioactivity in tissues of female Fischer rats liver after 60 minutes intravenous administration; dose/g, range 1.08-2.31; type: ADME, organism-based; conditions: in vivo, 1 h; summary of the method: as §1
Rattus norvegicus [20] = assay: Evaluated for the distribution of radioactivity in tissues of female Fischer rats kidneys after 5 minutes intravenous administration; dose/g, range 4.78-9.72; type: ADME, organism-based, Kidney; conditions: in vivo
Rattus norvegicus [21] = assay: Evaluated for the distribution of radioactivity in tissues of female Fischer rats kidneys after 60 minutes intravenous administration; dose/g, range 0.17-0.25; type: ADME, organism-based, Kidney; conditions: in vivo, 1 h
Rattus norvegicus [22] = assay: Evaluated for the distribution of radioactivity in tissues of female Fischer rats thyroid after 60 minutes intravenous administration; dose/g, range 5-12; type: ADME, organism-based, Thyroid gland; conditions: in vivo, 1 h; summary of the method: as §1
Rattus norvegicus [23] = assay: Evaluated for the distribution of radioactivity in tissues of female Fischer rats lungs after 5 minutes intravenous administration; dose/g, range 0.51-0.66; type: ADME, organism-based, Lung; conditions: in vivo; summary of the method: as §1
Rattus norvegicus [24] = assay: Evaluated for the distribution of radioactivity in tissues of female Fischer rats lungs after 60 minutes intravenous administration; dose/g, range 0.28-0.33; type: ADME, organism-based, Lung; conditions: in vivo, 1 h; summary of the method: as §1
Rattus norvegicus [25] = assay: Evaluated for the distribution of radioactivity in tissues of female Fischer rats blood after 30 minutes intravenous administration; dose/g, range 0.07-0.09; type: ADME, organism-based; conditions: in vivo, 0.5 h
Rattus norvegicus [26] = assay: Evaluated for the distribution of radioactivity in tissues of female Fischer rats blood after 5 minutes intravenous administration; dose/g, range 0.10-0.14; type: ADME, organism-based; conditions: in vivo
Rattus norvegicus [27] = assay: Evaluated for the distribution of radioactivity in tissues of female Fischer rats thyroid after 30 minutes intravenous administration; dose/g, range 4-7; type: ADME, organism-based, Thyroid gland; conditions: in vivo, 0.5 h; summary of the method: as §1
Rattus norvegicus [28] = assay: Evaluated for the distribution of radioactivity in tissues of female Fischer rats thyroid after 5 minutes intravenous administration; dose/g, range 5-8; type: ADME, organism-based, Thyroid gland; conditions: in vivo; summary of the method: as §1
Rattus norvegicus [29] = assay: Evaluated for the distribution of radioactivity in tissues of female Fischer rats lungs after 30 minutes intravenous administration.; dose/g, range 0.34-0.47; type: ADME, organism-based, Lung; conditions: in vivo, 0.5 h; summary of the method: as §1
Rattus norvegicus [30] = assay: Evaluated for the distribution of radioactivity in tissues of female Fischer rats blood after 60 minutes intravenous administration; dose/g, range 0.08-0.09; type: ADME, organism-based; conditions: in vivo, 1 h
Rattus norvegicus [31] = assay: Evaluated for the distribution of radioactivity in tissues of female Fischer rats heart after 30 minutes intravenous administration; dose/g, range 0.95-1.44; type: ADME, organism-based; conditions: in vivo, 0.5 h
Rattus norvegicus [32] = assay: Evaluated for the distribution of radioactivity in tissues of female Fischer rats kidneys after 30 minutes intravenous administration; dose/g, range 0.24-0.31; type: ADME, organism-based, Kidney; conditions: in vivo, 0.5 h
Rattus norvegicus [33] = assay: Evaluated for the distribution of radioactivity in tissues of female Fischer rats heart after 5 minutes intravenous administration; dose/g, range 0.90-1.46; type: ADME, organism-based; conditions: in vivo
Rattus norvegicus [34] = assay: Evaluated for the distribution of radioactivity in tissues of female Fischer rats heart after 60 minutes intravenous administration; dose/g, range 1.05-1.57; type: ADME, organism-based; conditions: in vivo, 1 h
Rattus norvegicus [35] = assay: Evaluated for the distribution of radioactivity in tissues of female Fischer rats liver after 30 minutes intravenous administration; dose/g, range 2.30-3.12; type: ADME, organism-based; conditions: in vivo, 0.5 h
Rattus norvegicus [36] = assay: Evaluated for the distribution of radioactivity in tissues of female Fischer rats liver after 5 minutes intravenous administration; dose/g, range 4.12-6.30; type: ADME, organism-based; conditions: in vivo; summary of the method: as §1

Distribution (Rattus norvegicus [1]): 5.15% | Distribution (Rattus norvegicus [2]): 0.93% | Distribution (Rattus norvegicus [3]): 17.54% | Distribution (Rattus norvegicus [4]): 0.14% | Distribution (Rattus norvegicus [5]): 1.18% | Distribution (Rattus norvegicus [6]): 0.95% | Distribution (Rattus norvegicus [7]): 0.22% | Distribution (Rattus norvegicus [8]): 21% | Distribution (Rattus norvegicus [9]): 16% | Distribution (Rattus norvegicus [10]): 0.42% | Distribution (Rattus norvegicus [11]): 7.51% | Distribution (Rattus norvegicus [12]): 41% | Distribution (Rattus norvegicus [13]): 1.95% | Distribution (Rattus norvegicus [14]): 2.51% | Distribution (Rattus norvegicus [15]): 2.73% | Distribution (Rattus norvegicus [16]): 1.84% | Distribution (Rattus norvegicus [17]): 3.72% | Distribution (Rattus norvegicus [18]): 1.05%
SMILES: CCCCCCCC[P+](C)(C)CCC/C=C/I.[I-]

Distribution (Rattus norvegicus [19]): 1.55% | Distribution (Rattus norvegicus [20]): 7.46% | Distribution (Rattus norvegicus [21]): 0.21% | Distribution (Rattus norvegicus [22]): 9% | Distribution (Rattus norvegicus [23]): 0.57% | Distribution (Rattus norvegicus [24]): 0.29% | Distribution (Rattus norvegicus [25]): 0.08% | Distribution (Rattus norvegicus [26]): 0.12% | Distribution (Rattus norvegicus [27]): 5% | Distribution (Rattus norvegicus [28]): 6% | Distribution (Rattus norvegicus [29]): 0.39% | Distribution (Rattus norvegicus [30]): 0.09% | Distribution (Rattus norvegicus [31]): 1.11% | Distribution (Rattus norvegicus [32]): 0.27% | Distribution (Rattus norvegicus [33]): 1.12% | Distribution (Rattus norvegicus [34]): 1.21% | Distribution (Rattus norvegicus [35]): 2.76% | Distribution (Rattus norvegicus [36]): 5.16%
SMILES: CC[N+](CC)(CC)CCC/C=C/I.[I-]
